# According to ChEMBL document CHEMBL1123181 (J Med Chem, 1986):
# What was measured:
# [1] = target: T1, Angiotensin-converting enzyme (Oryctolagus cuniculus, UniProt P12822); test: In vitro inhibition of Angiotensin I converting enzyme activity in rabbit lung; format: tissue-based; settings: read-out: I50
# T1 sequence (P12822 whole entry): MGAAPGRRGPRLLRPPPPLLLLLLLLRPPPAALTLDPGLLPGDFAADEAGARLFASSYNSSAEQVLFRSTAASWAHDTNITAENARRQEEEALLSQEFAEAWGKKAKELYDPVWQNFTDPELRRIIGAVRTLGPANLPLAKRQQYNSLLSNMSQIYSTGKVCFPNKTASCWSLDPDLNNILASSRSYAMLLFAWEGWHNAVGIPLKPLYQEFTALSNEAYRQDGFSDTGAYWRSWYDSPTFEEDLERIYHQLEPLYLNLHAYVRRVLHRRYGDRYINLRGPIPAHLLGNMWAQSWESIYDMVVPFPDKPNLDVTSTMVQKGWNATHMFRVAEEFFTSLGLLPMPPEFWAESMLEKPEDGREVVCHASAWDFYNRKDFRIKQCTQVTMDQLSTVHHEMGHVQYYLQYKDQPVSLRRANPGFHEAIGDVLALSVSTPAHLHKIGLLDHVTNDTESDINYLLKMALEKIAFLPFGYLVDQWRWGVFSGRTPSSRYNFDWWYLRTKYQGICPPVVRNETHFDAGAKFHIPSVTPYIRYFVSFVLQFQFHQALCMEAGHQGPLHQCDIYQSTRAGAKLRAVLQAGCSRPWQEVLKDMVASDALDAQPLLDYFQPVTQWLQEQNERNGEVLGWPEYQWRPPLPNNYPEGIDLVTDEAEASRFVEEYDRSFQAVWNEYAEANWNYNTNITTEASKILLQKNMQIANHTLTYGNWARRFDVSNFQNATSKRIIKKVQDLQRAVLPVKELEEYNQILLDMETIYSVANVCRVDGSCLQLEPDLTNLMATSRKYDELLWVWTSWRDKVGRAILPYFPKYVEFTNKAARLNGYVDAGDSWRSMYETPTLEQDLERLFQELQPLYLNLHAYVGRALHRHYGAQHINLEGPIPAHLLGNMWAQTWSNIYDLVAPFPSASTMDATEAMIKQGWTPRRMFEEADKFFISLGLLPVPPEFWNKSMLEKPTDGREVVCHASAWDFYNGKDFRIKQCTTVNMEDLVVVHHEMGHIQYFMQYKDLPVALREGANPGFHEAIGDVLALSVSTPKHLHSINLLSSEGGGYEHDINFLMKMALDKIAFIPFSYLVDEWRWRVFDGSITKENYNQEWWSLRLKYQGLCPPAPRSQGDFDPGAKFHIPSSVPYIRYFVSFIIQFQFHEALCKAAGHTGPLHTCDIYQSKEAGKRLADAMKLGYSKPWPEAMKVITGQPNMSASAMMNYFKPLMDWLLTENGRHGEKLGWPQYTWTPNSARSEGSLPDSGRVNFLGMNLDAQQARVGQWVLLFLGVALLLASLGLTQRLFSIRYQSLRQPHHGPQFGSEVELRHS
# [2] = target: Angiotensin-converting enzyme (Rattus norvegicus) (UniProt P47820); test: The time to 50% recovery of the angiotensin I response was measured after po administration at 1.5 mg/kg
# [3] = target: Angiotensin-converting enzyme (Rattus norvegicus) (UniProt P47820); test: Percentage inactivation of the angiotensin I induced vasopressor response in normotensive conscious rats after po administration at dose 1.5 mg/kg; 17-24; settings: at 1.5 mg/kg
# [4] = target: T1, Angiotensin-converting enzyme; test: Inhibition of the activity of rabbit lung Angiotensin I converting enzyme
# How it was run: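 Rabbit lung acetone-powder ACE, crude and dialyzed. Enzyme was added to substrate ± inhibitor and the reaction stopped with HCl after 10 min. Hippuric acid was extracted into AcOEt and read at 228 nm.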
# [5] = target: T1, Angiotensin-converting enzyme; test: In vitro inhibition of Angiotensin I converting enzyme activity at pH 8.5 in rabbit lung; format: tissue-based; settings: read-out: I50
# [6] = target: Angiotensin-converting enzyme (Rattus norvegicus) (UniProt P47820); test: The time to 50% recovery of the angiotensin I response was measured after po administration at 1.5 mg/kg; 10-60
# [7] = target: Angiotensin-converting enzyme (Rattus norvegicus) (UniProt P47820); test: Percentage inactivation of the angiotensin I induced vasopressor response in normotensive conscious rats after po administration at dose 1.5 mg/kg; 14-16
# [8] = target: Angiotensin-converting enzyme (Rattus norvegicus) (UniProt P47820); test: The time to 50% recovery of the angiotensin I response was measured after po administration at 1.5 mg/kg; 0-30
# [9] = target: Angiotensin-converting enzyme (Rattus norvegicus) (UniProt P47820); test: Percentage inactivation of the angiotensin I induced vasopressor response in normotensive conscious rats after po administration at dose 1.5 mg/kg; 0-29
# [10] = target: Angiotensin-converting enzyme (Rattus norvegicus) (UniProt P47820); test: Percentage inactivation of the angiotensin I induced vasopressor response in normotensive conscious rats after po administration at dose 1.5 mg/kg; 3-5
# [11] = target: Angiotensin-converting enzyme (Rattus norvegicus) (UniProt P47820); test: The time to 50% recovery of the angiotensin I response was measured after po administration at 1.5 mg/kg; 30-50
# [12] = target: Angiotensin-converting enzyme (Rattus norvegicus) (UniProt P47820); test: The time to 50% recovery of the angiotensin I response was measured after po administration at 0.15 mg/kg; 10-30
# [13] = target: Angiotensin-converting enzyme (Rattus norvegicus) (UniProt P47820); test: Percentage inactivation of the angiotensin I induced vasopressor response in normotensive conscious rats after po administration at dose 1.50 mg/kg; 73-79
# [14] = target: Angiotensin-converting enzyme (Rattus norvegicus) (UniProt P47820); test: Percentage inactivation of the angiotensin I induced vasopressor response in normotensive conscious rats after po administration at dose 0.15 mg/kg; 24-49
# Rattus norvegicus [15] = test: Time taken by the compound to change arterial pressure outside the control area at a dose of 30mg/kg, po; format: functional, Artery
# Rattus norvegicus [16] = test: Maximum percent change in mean arterial pressure by the compound over control after po administration at 30 mg/kg dosage; format: functional, Artery
# How it was run: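 Spontaneously hypertensive rats kept on a sodium-deficient diet received the agent orally. Value = maximum % change in mean arterial pressure over control. Duration = time outside a control area, defined as the means ±2 SD of arterial pressure and heart rate readings from 45 control rats.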
# [17] = target: Angiotensin-converting enzyme (Rattus norvegicus) (UniProt P47820); test: The time to 50% recovery of the angiotensin I response was measured after po administration at 0.30 mg/kg
# [18] = target: Angiotensin-converting enzyme (Rattus norvegicus) (UniProt P47820); test: Percentage inactivation of the angiotensin I induced vasopressor response in normotensive conscious rats after po administration at dose 0.08 mg/kg; 80-85
# [19] = target: Angiotensin-converting enzyme (Rattus norvegicus) (UniProt P47820); test: The time to 50% recovery of the angiotensin I response was measured after po administration at 1.5 mg/kg; 20-50
# [20] = target: Angiotensin-converting enzyme (Rattus norvegicus) (UniProt P47820); test: Percentage inactivation of the angiotensin I induced vasopressor response in normotensive conscious rats after po administration at dose 1.5 mg/kg; 14-21
# [21] = target: Angiotensin-converting enzyme (Rattus norvegicus) (UniProt P47820); test: The time to 50% recovery of the angiotensin I response was measured after po administration at 0.3 mg/kg
# [22] = target: Angiotensin-converting enzyme (Rattus norvegicus) (UniProt P47820); test: Percentage inactivation of the angiotensin I induced vasopressor response in normotensive conscious rats after po administration at dose 0.058 mg/kg; 65-70
# [23] = target: Angiotensin-converting enzyme (Rattus norvegicus) (UniProt P47820); test: Percentage inactivation of the angiotensin I induced vasopressor response in normotensive conscious rats after po administration at dose 1.5 mg/kg; 20-34
# [24] = target: Angiotensin-converting enzyme (Rattus norvegicus) (UniProt P47820); test: The time to 50% recovery of the angiotensin I response was measured after po administration at 0.15 mg/kg; 30-100
# [25] = target: Angiotensin-converting enzyme (Rattus norvegicus) (UniProt P47820); test: Percentage inactivation of the angiotensin I induced vasopressor response in normotensive conscious rats after po administration at dose 0.15 mg/kg; 64-100
# [26] = target: Angiotensin-converting enzyme (Rattus norvegicus) (UniProt P47820); test: Percentage inactivation of the angiotensin I induced vasopressor response in normotensive conscious rats after po administration at dose 0.3 mg/kg; 15-17; settings: at 0.3 mg/kg
# [27] = target: Angiotensin-converting enzyme (Rattus norvegicus) (UniProt P47820); test: The time to 50% recovery of the angiotensin I response was measured after po administration at 1.5 mg/kg; 20-80
# [28] = target: Angiotensin-converting enzyme (Rattus norvegicus) (UniProt P47820); test: Percentage inactivation of the angiotensin I induced vasopressor response in normotensive conscious rats after po administration at dose 1.5 mg/kg; 43-64
# [29] = target: Angiotensin-converting enzyme (Rattus norvegicus) (UniProt P47820); test: The time to 50% recovery of the angiotensin I response was measured after po administration at 0.15 mg/kg; 60-140
# [30] = target: Angiotensin-converting enzyme (Rattus norvegicus) (UniProt P47820); test: Percentage inactivation of the angiotensin I induced vasopressor response in normotensive conscious rats after po administration at dose 0.15 mg/kg; 85-96
# Sequence of Angiotensin-converting enzyme (Rattus norvegicus) (P47820 whole entry, looked up): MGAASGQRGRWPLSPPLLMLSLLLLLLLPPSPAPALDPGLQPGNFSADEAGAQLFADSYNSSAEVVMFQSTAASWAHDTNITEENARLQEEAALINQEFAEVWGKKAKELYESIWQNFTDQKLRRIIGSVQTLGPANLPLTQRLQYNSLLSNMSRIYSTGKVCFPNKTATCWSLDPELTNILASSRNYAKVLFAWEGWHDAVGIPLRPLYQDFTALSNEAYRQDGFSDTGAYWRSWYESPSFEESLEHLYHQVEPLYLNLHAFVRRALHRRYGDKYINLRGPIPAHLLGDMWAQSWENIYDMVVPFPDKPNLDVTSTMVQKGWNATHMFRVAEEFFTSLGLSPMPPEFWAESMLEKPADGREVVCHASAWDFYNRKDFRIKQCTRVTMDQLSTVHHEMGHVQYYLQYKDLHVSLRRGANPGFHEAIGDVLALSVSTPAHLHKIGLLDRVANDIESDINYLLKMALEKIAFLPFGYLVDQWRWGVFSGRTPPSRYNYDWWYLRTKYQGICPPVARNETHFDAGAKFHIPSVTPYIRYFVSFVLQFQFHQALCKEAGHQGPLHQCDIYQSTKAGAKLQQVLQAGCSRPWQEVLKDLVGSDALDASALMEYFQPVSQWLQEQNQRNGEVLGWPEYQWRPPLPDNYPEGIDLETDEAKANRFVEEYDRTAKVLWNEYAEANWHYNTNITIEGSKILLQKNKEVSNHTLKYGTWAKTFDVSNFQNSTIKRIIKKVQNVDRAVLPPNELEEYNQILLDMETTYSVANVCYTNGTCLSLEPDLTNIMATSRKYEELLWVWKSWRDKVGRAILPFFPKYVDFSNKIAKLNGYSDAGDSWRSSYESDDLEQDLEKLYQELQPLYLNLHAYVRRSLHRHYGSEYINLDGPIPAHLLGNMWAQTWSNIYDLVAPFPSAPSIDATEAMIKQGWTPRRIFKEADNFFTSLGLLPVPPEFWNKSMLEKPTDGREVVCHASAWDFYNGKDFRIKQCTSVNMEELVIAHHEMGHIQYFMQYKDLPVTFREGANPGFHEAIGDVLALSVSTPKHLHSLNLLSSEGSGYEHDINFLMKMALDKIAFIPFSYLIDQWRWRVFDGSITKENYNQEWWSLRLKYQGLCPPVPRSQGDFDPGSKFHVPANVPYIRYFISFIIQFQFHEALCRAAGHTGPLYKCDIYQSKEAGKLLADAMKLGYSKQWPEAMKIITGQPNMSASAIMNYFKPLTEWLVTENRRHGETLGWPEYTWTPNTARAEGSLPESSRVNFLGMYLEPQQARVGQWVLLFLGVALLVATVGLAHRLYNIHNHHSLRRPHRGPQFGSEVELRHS
SMILES,IC50 [1] [µM],IC50 [4] [µM],IC50 [5] [µM],also measured
CC1SC(=O)[C@@H]2CCCN2C1=O (stereo not given in full),33,,,Duration [2]: 10 min; inhibition [3]: 17%
C[C@H]1CSC(=O)[C@@H]2Cc3ccccc3CN2C1=O,0.8,,,
"CC(S)C(=O)N1CSC[C@H]1C(=O)O (stereo in doubt; 37b(S,R))",,0.14,,
C[C@@H]1SC(=O)[C@@]2(C)Cc3ccccc3CN2C1=O,> 100,,> 100,Duration [6]: 10 min; inhibition [7]: 14%
CC(=O)SC(C)C(=O)N(CC(=O)O)C1CCCC1 (stereo not given),,0.51,,
CC1CSC(=O)C2N(C1=O)C(C)(C)SC2(C)C (stereo not given),50,,15,Duration [8]: 0 min; inhibition [9]: 0%
CC(=O)S[C@H](C)C(=O)N1CSC[C@H]1C(=O)O,,37,,
CC(=O)SC(C)C(=O)N1C(C(=O)O)C(C)(C)SC1(C)C (stereo not given),,> 100,,
CC1SC(=O)C(C)N(C2CCCC2)C1=O (stereo not given),27,,6.8,inhibition [10]: 3%
CC(=O)SC(C)C(=O)N(C1CCCC1)C(C)C(=O)O (stereo not given),,6.8,,
CC1SC(=O)CN(C2CCCC2)C1=O (stereo not given),0.15,,0.057,Duration [11]: 30 min; Duration [12]: 10 min; inhibition [13]: 73%; inhibition [14]: 24%
Cc1ccc(N(CC(=O)O)C(=O)C(C)S)cc1 (stereo not given),,0.026,,
CC(S)C(=O)N1C(C(=O)O)C(C)(C)SC1(C)C (stereo not given),,21,,
CCOC(=O)[C@H](CCc1ccccc1)N[C@@H](C)C(=O)N1CCC[C@H]1C(=O)O,,,,Duration (Rattus norvegicus [15]): >24 h; MAP (Rattus norvegicus [16]): -38%; Duration [17]: 210 min; inhibition [18]: 50%
CC1SC(=O)C2N(C1=O)C(C)(C)SC2(C)C (stereo not given),> 100,,21,Duration [19]: 20 min; inhibition [20]: 14%
CC(S)C(=O)N(C1CCCC1)C(C)C(=O)O (stereo not given),,6.8,,

SMILES,IC50 [1] [µM],IC50 [4] [µM],IC50 [5] [µM],also measured
C[C@H](CS)C(=O)N1CCC[C@H]1C(=O)O [CAPTOPRIL],,,,MAP (Rattus norvegicus [16]): -30%
CC(=O)SC(C)C(=O)N(CC(=O)O)c1ccc(C)cc1 (stereo not given),,0.18,,
CC1SC(=O)CNC1=O (stereo not given),1.9,,1.9,
CC(=O)SC(C)C(=O)N(C1CCCC1)C(C)(C)C(=O)O (stereo not given),,95,,
CC(S)C(=O)N(CC(=O)O)C1CCCC1 (stereo not given),,0.057,,
C[C@H](CSC(=O)C(C)(C)C)C(=O)N(CC(=O)O)C1CCCC1 [PIVOPRIL],,,0.017,Duration (Rattus norvegicus [15]): >24 h; MAP (Rattus norvegicus [16]): -30%; Duration [21]: 60 min; inhibition [22]: 50%
CC1SC(=O)C(C)(C)N(C2CCCC2)C1=O (stereo not given),90,,,Duration [2]: 20 min; inhibition [23]: 20%
CC(=O)SC(C)C(=O)N1Cc2ccccc2CC1(C)C(=O)O (stereo not given),,> 100,,
C[C@@H]1CSC(=O)[C@@H]2CCCN2C1=O,0.026,,0.017,Duration [24]: 30 min; inhibition [25]: 64%
CC(=O)S[C@@H](C)C(=O)N1CSC[C@H]1C(=O)O,,1.7,,
"CC(S)C(=O)N1CSC[C@H]1C(=O)O (stereo in doubt; 37b(R,R))",,10,,
C[C@H]1CSC(=O)[C@@H]2Cc3ccccc3CN2C1=O (mixture of isomers),,,,Duration [21]: 10 min; inhibition [26]: 15%
CC1CSC(=O)[C@@H]2CSCN2C1=O (stereo not given in full),0.047,,0.058,Duration [27]: 20 min; inhibition [28]: 43%
CC1CSC(=O)CN(C2CC3CCC2C3)C1=O (stereo not given),0.012,,0.025,Duration [29]: 60 min; inhibition [30]: 85%
CC1CSC(=O)[C@@H]2Cc3ccccc3CN2C1=O (stereo not given in full),0.018,,0.045,
